The record followed here is ChEMBL document CHEMBL3244097, “Fluorinated retinoic acids and their analogues. 1. Synthesis and Biological activity of (4-methoxy-2,3,6-trimethylphenyl)nonatetraenoic acid analogues” (J Med Chem, 1979).

Series [1] relates to Mus musculus. In words: Toxicity in mouse assessed as hypervitaminosis dose compound treated ip daily monday through friday in first week and monday through thursday in second week measured after 1 day of last injection. It is filed as organism-based. The conditions noted are these: in vivo, 24 h. A digest of the protocol:
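Normal mice received retinoid suspended in water containing 0.1% carboxymethylcellulose and 0.01% Triton X-100, given intraperitoneally daily Monday–Friday in week 1 and Monday–Thursday in week 2. Hypervitaminosis, taken as the measure of toxicity, was scored 1 day after the last injection.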

In series [2] the test system is Mus musculus. In words: Antipapilloma activity against Hart Swiss albino mouse assessed as decrease in chemically-induced papillomas compound treated ip for 5 days/week for 2 weeks. In kind it is functional. In short, it runs like this:
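At least four doses were used. ED50, the dose giving a 50% decrease in papilloma diameter, was read from a plot of percent decrease versus log dose, fitted by least squares, with a correlation coefficient reported.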

In series [3] the test system is Mus musculus. In words: Antipapilloma activity against Hart Swiss albino mouse assessed as decrease in chemically-induced papillomas at 80 mg/kg, ip for 5 days/week for 2 weeks. It is filed as functional. On the set-up: scale not given: the % may be the effect or the level left. The conditions noted are these: route intraperitoneal.
Series [4] has as its system Mus musculus. The experiment in a line: Antipapilloma activity against Hart Swiss albino mouse assessed as decrease in chemically-induced papillomas at 40 mg/kg, ip for 5 days/week for 2 weeks. In kind it is functional. The note with it: route intraperitoneal. On the set-up: scale not given: the % may be the effect or the level left.
Series [5] has as its system Mus musculus. In words: Antipapilloma activity against Hart Swiss albino mouse assessed as decrease in chemically-induced papillomas at 600 mg/kg, ip once weekly for 2 weeks. On the set-up: scale not given: the % may be the effect or the level left. The note with it: route intraperitoneal.
The test system of series [6] is Mus musculus. In words: Antipapilloma activity against Hart Swiss albino mouse assessed as decrease in chemically-induced papillomas at 1000 mg/kg, ip once weekly for 2 weeks. On the set-up: scale not given: the % may be the effect or the level left. The conditions noted are these: route intraperitoneal.
Series [7] has as its system Mus musculus. In words: Antipapilloma activity against Hart Swiss albino mouse assessed as decrease in chemically-induced papillomas at 20 mg/kg, ip for 5 days/week for 2 weeks. In kind it is functional. The conditions noted are these: route intraperitoneal. Also on record: scale not given: the % may be the effect or the level left.
Series [8] deals with Mus musculus. The experiment in a line: Antipapilloma activity against Hart Swiss albino mouse assessed as decrease in chemically-induced papillomas at 10 mg/kg, ip for 5 days/week for 2 weeks. The conditions noted are these: route intraperitoneal. In kind it is functional. On the set-up: scale not given: the % may be the effect or the level left.
Series [9] concerns Mus musculus. In words: Antipapilloma activity against Hart Swiss albino mouse assessed as decrease in chemically-induced papillomas at 5 mg/kg, ip for 5 days/week for 2 weeks. It is filed as functional. Also on record: scale not given: the % may be the effect or the level left. The conditions noted are these: route intraperitoneal.
The test system of series [10] is Mus musculus. The experiment in a line: Antipapilloma activity against Hart Swiss albino mouse assessed as decrease in chemically-induced papillomas at 2.5 mg/kg, ip for 5 days/week for 2 weeks. In kind it is functional. The conditions noted are these: route intraperitoneal. Also on record: scale not given: the % may be the effect or the level left.
In series [11] the test system is Mus musculus. In words: Antipapilloma activity against Hart Swiss albino mouse assessed as decrease in chemically-induced papillomas at 1.25 mg/kg, ip for 5 days/week for 2 weeks. It is filed as functional. The conditions noted are these: route intraperitoneal. On the set-up: scale not given: the % may be the effect or the level left.

As usually defined, the ED50 is the dose that gives a 50% effect, or the effect in half of the subjects. Take `CCOC(=O)/C=C(C)/C=C/C=C(C)/C=C/C1=C(C)CCCC1(C)C`: the Activity in the series on Mus musculus [1] stood at 50 mg/kg/day; in the series with Mus musculus [3], 47%; in the series with Mus musculus [4], 36%; in the series on Mus musculus [5] it was 76%; with Mus musculus [6], 85%. Besides, the ED50 with Mus musculus [2] came out at 48 mg/kg/day.
For the molecule `CCOC(=O)/C=C(C)/C(F)=C/C=C(C)/C=C/c1c(C)cc(OC)c(C)c1C`, the Activity in the series on Mus musculus [1] is on record as 50 mg/kg/day; with Mus musculus [3], 82%; with Mus musculus [4] it was 69%; in the series with Mus musculus [7], 62%; in the series with Mus musculus [8], 76%; in the series on Mus musculus [9], 43%. Also, the ED50 with Mus musculus [2] worked out at 4 mg/kg/day.
As to `COc1cc(C)c(/C=C/C(C)=C(F)/C=C/C(C)=C/C(=O)O)c(C)c1C`, the Activity with Mus musculus [1] is 50 mg/kg/day; with Mus musculus [7], 87%; with Mus musculus [8], 54%; in the series on Mus musculus [9], 30%; in the series on Mus musculus [10], 28%. Further, the ED50 in the series with Mus musculus [2] came to 7.1 mg/kg/day.
For the molecule `CCNC(=O)/C=C(C)/C(F)=C/C=C(C)/C=C/c1c(C)cc(OC)c(C)c1C`, the Activity with Mus musculus [1] is on record as 50 mg/kg/day; in the series on Mus musculus [7], 67%; with Mus musculus [8], 73%. Further, the ED50 in the series on Mus musculus [2] was below 10 mg/kg/day.
Regarding `CCOC(=O)/C=C(C)/C=C/C=C(C)/C=C(\F)c1c(C)cc(OC)c(C)c1C`, in the series on Mus musculus [2], the ED50 was above 40 mg/kg/day. Besides, the Activity in the series with Mus musculus [4] was 40%.
On to `CCOC(=O)/C=C(C)/C=C/C=C(C)/C=C(/F)c1c(C)cc(OC)c(C)c1C`, for which, in the series with Mus musculus [2], the ED50 is above 40 mg/kg/day. In the series with Mus musculus [4], the Activity turned out to be 26%.
On to `COC(=O)/C=C(C)/C=C/C(F)=C(C)\C=C\c1c(C)cc(OC)c(C)c1C`, for which the Activity is 200 mg/kg/day in the series with Mus musculus [1] and 17% in the series with Mus musculus [3]. Besides, the ED50 in the series with Mus musculus [2] is above 80 mg/kg/day.
Regarding `COc1cc(C)c(/C=C/C(C)=C/C=C(F)/C(C)=C/C(=O)O)c(C)c1C`, the Activity in the series on Mus musculus [1] turned out to be 25 mg/kg/day; with Mus musculus [8], 80%; in the series on Mus musculus [9], 63%; in the series with Mus musculus [10], 48%; in the series on Mus musculus [11], 34%. In addition, in the series on Mus musculus [2], the ED50 was 2.7 mg/kg/day.
With `COC(=O)/C=C(C)/C=C(F)/C=C(C)/C=C/c1c(C)cc(OC)c(C)c1C` (mixture of isomers), the Activity is above 200 mg/kg/day in the series on Mus musculus [1] and 25% in the series on Mus musculus [3]. In addition, in the series on Mus musculus [2], the ED50 is above 80 mg/kg/day.
In the same order, the values of `COC(=O)/C=C(C)/C=C/C(F)=C(C)/C=C/C1=C(C)CCCC1(C)C` are 200 mg/kg/day, 60% and below 80 mg/kg/day.
Take `CCOC(=O)/C=C(C)/C=C/C=C(C)/C=C/c1c(C)cc(OC)c(C)c1C` [ETRETINATE]: the Activity stood at 100 mg/kg/day with Mus musculus [1]; 47% in the series on Mus musculus [3]; 33% in the series with Mus musculus [4]; 29% with Mus musculus [7]; 9% in the series on Mus musculus [8]. Moreover, the ED50 in the series with Mus musculus [2] came to 80 mg/kg/day.
For `CCOC(=O)/C(F)=C(C)/C=C/C=C(C)/C=C/c1c(C)cc(OC)c(C)c1C`, the Activity amounted to 12.5 mg/kg/day with Mus musculus [1] and 37% with Mus musculus [8]. For the same molecule, in the series with Mus musculus [2], the ED50 was above 10 mg/kg/day.
In the case of `CCOC(=O)/C(F)=C(C)/C=C/C=C(C)/C=C/C1=C(C)CCCC1(C)C`, the Activity worked out at 100 mg/kg/day in the series on Mus musculus [1] and 40% in the series on Mus musculus [7]. Further, in the series with Mus musculus [2], the ED50 was above 20 mg/kg/day.
Take `COC(=O)/C=C(C)/C=C/C=C(C)/C(F)=C/c1c(C)cc(OC)c(C)c1C`: the Activity with Mus musculus [1] was above 200 mg/kg/day; in the series on Mus musculus [3], 3%. Besides, in the series with Mus musculus [2], the ED50 was above 80 mg/kg/day.
Turning to `COc1cc(C)c(/C=C/C(C)=C/C=C/C(C)=C/C(=O)O)c(C)c1C` [ACITRETIN], the Activity in the series with Mus musculus [1] was 100 mg/kg/day; with Mus musculus [4] it was 90%; with Mus musculus [7], 66%; with Mus musculus [8], 43%; in the series on Mus musculus [9] it was 18%. Moreover, the ED50 with Mus musculus [2] was determined as 12.5 mg/kg/day.
In the case of `CCOC(=O)/C=C(C)/C(F)=C/C=C(C)/C=C/C1=C(C)CCCC1(C)C`, the Activity stood at 100 mg/kg/day in the series with Mus musculus [1]; 83% with Mus musculus [3]; 67% with Mus musculus [4]; 33% with Mus musculus [7]; 33% in the series with Mus musculus [8]. Moreover, in the series on Mus musculus [2], the ED50 stood at 24.3 mg/kg/day.
Regarding `CCOC(=O)/C(F)=C(C)/C(F)=C/C=C(C)/C=C/c1c(C)cc(OC)c(C)c1C`, the results for the Activity in the series with Mus musculus [1] and in the series with Mus musculus [3] were above 200 mg/kg/day and 17%, respectively. Further, the ED50 with Mus musculus [2] was above 80 mg/kg/day.
Take `CCOC(=O)/C=C(C)/C(F)=C/C(F)=C(C)/C=C/c1c(C)cc(OC)c(C)c1C`: the Activity is recorded as above 200 mg/kg/day in the series with Mus musculus [1] and 33% in the series with Mus musculus [3]. Also, the ED50 with Mus musculus [2] was above 80 mg/kg/day.
As for `CCOC(=O)\C=C(/C=C/C=C(C)/C=C/c1c(C)cc(OC)c(C)c1C)C(F)(F)F`, the Activity in the series with Mus musculus [1] is above 200 mg/kg/day; in the series on Mus musculus [3], -2%. Further, in the series on Mus musculus [2], the ED50 was above 80 mg/kg/day.
In the same order, the values of `CCOC(=O)/C(F)=C(C)/C=C/C(F)=C(C)/C=C/c1c(C)cc(OC)c(C)c1C` are above 200 mg/kg/day, 35% and above 80 mg/kg/day.
Regarding `COC(=O)/C=C(C)/C=C/C=C(\C=C\c1c(C)cc(OC)c(C)c1C)C(F)(F)F`, the values for the Activity in the series on Mus musculus [1] and in the series on Mus musculus [3] were above 200 mg/kg/day and 25%, respectively. In addition, the ED50 with Mus musculus [2] was above 80 mg/kg/day.
In the same order, the values of `CCNC(=O)/C=C(C)/C=C/C(F)=C(C)/C=C/c1c(C)cc(OC)c(C)c1C` are 200 mg/kg/day, 53% and 80 mg/kg/day.
In the same order, the values of `CCOC(=O)/C=C(C)/C(F)=C\C=C(C)\C=C\c1c(C)cc(OC)c(C)c1C` are 200 mg/kg/day, 56% and 80 mg/kg/day.
As for `COC(=O)/C=C(C)/C=C/C(F)=C(C)/C=C/c1c(C)cc(OC)c(C)c1C`, the Activity is reported as 50 mg/kg/day with Mus musculus [1]; 79% in the series with Mus musculus [4]; 60% in the series with Mus musculus [7]; 35% in the series with Mus musculus [8]; 28% in the series with Mus musculus [9]. The ED50 with Mus musculus [2] turned out to be 13.8 mg/kg/day.
As to `CCNC(=O)/C=C(C)/C=C/C=C(C)/C=C/c1c(C)cc(OC)c(C)c1C` [MOTRETINIDE], the Activity is 50 mg/kg/day in the series with Mus musculus [1]; 73.8% in the series on Mus musculus [4]; 54% with Mus musculus [7]; 23% in the series on Mus musculus [8]; 11% in the series with Mus musculus [9]. Besides, the ED50 with Mus musculus [2] was 19.2 mg/kg/day.
